HNF4A DNA FP – change in binding of human HNF4A to DNA, primary screen, biochemical, fluorescence polarization, FITC-DNA | Hepatocyte nuclear factor 4-alpha (Homo sapiens), P41235 | 1 h | activity change, % at 10 µM | hit rate 0.3% among 360,000 | AID 1224865, 2016; in the data active = activity change above about 30%, passing the limit was not always enough
Target sequence (P41235 whole entry, looked up): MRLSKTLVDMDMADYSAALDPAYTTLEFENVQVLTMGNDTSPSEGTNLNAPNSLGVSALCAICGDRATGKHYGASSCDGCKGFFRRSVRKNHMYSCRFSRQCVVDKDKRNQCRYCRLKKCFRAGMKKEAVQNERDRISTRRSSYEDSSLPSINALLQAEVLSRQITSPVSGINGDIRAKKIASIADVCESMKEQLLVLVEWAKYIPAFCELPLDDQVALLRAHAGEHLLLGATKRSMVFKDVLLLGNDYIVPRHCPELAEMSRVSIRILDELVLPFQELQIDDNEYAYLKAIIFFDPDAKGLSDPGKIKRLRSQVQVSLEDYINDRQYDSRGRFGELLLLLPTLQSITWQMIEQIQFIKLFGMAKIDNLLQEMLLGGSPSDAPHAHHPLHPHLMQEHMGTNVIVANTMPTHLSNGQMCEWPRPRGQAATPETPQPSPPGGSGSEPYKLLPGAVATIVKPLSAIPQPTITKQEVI
NR1D1 modulator – modulators of Rev-erb alpha DNA binding, primary screen, biochemical, FITC-DNA, fluorescence polarization, uHTS. Nuclear receptor subfamily 1 group D member 1 (Homo sapiens), P20393. hit rate 0.79% among 370,000. AID 1259318, 2017. activity, % at 10 µM. Rev-erbα–FITC-DNA binding, 90 min;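 active = activity above about 14%, limit read from the data; passing the limit was not always enough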
aDG glyco act – activators of alpha-DG glycosylation, primary screen, uHTS, Pro5-aDG cells, AlphaScreen; alpha-DG glycosylation AlphaScreen (IIH6); 0% Pro5, 100% B10-LARGE cell signal; activation, % at 10 µM; hit rate 0.22% among 360,000; AID 624168, 2012;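 active = activation of at least 8% versus controls, or a plate z-score of at least 8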;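 note: Pro5 are CHO cells carrying HIG-tagged alpha-DG that lacks glycosylation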
CSN deneddyl inh – inhibitors of CSN-mediated cullin deneddylation, primary screen, biochemical, fluorescence polarization, uHTS; COP9 signalosome complex subunit 5 (Homo sapiens), Q92905; Purified CSN, SCF-Nedd8-OG deneddylation; inhibition, % at 12.5 µM; hit rate 0.38% among 360,000; AID 651999, 2013;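 active = pattern-corrected inhibition above about 35%, with an unprinted fluorescence ratio check between 0.5 and 1.5, limit read from the data, passing the limit was not always enough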
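test system = HEK293T-derived human Csn5 enzyme | amount = 0.24 nM Csn5 enzyme, final concentration | medium = Tris/NaCl/DTT buffer, pH 7.5 | schedule = 90 min reaction at room temperature | signal = FP | evaluation = inhibition of Csn5 cleavage, % | compound dosing = single dose of 12.5 µM compound with 0.25% DMSO | probe or stimulus = 10 nM SCFSkp2-Nedd8OG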
NR1D1 mod conf – modulators of Rev-erb alpha DNA binding, confirmation, biochemical, FITC-DNA, fluorescence polarization, single point; shares compounds with NR1D1 modulator; 90 min; activation, % at 25 µM; hit rate 61% among 3,000; AID 1259319, 2017;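 active = activation at or above a set limit, or at least 3 SD above the negative control mean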
RORg DNA counter – modulation of RORgamma DNA binding, dose response, counter-screen for Rev-erb alpha modulator project, biochemical, fluorescence polarization, FITC-DNA. IC50, µM. shares compounds with NR1D1 modulator. purified RORgamma protein-FITC-DNA binding. hit rate 8% among 910;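 active = Compounds whose fitted half-maximal concentration for disrupting protein-DNA binding is below 10 micromolar; the record names Rev-erb in its text, so the target is in doubt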
A number is an active result; n = inactive; x = not tested or not shown. Compounds with a hit are over-represented: about 1.5% of the library has one in this group of screens.

SMILES	HNF4A DNA FP	NR1D1 modulator	aDG glyco act	CSN deneddyl inh	NR1D1 mod conf	others
O=C(CNC(=O)c1sc2ccccc2c1Cl)Nc1ccccc1F	n	43.7	n	n	n
Cn1c(C(=O)NCCN2CCOCC2)cc2c(=O)n(C)c3ccccc3c21	n	n	n	n	x
COc1ccc(NC(=O)N2CCN(CCC#N)CC2)cc1	n	n	n	n	x
O=C1/C(=N\S(=O)(=O)c2cccs2)C([n+]2ccc(CCCc3ccccc3)cc2)=C([O-])c2ccccc21	n	n	n	n	x
COc1ccc(C(=O)c2ccc(OC)c(Br)c2)cc1Br	n	113.4	n	n	76.7	RORg DNA counter=n
CCOC(=O)N1CCN(c2nc(-c3ccco3)cc(C(F)(F)F)n2)CC1	n	n	n	n	x
CCC[C@H]1[C@@H](OC(=O)NCc2ccc(C(F)(F)F)cc2)CC[C@@]23CCCN2C(=O)CCC[C@@H]13	x	n	x	x	x
COc1ccc(S[C@]2(C(=O)NCC(C)C)CC(=O)N[C@@H]2c2ccc(OC)cc2)cc1	x	n	x	x	x
CS(=O)(=O)NCCNc1cc(Cl)ccc1[N+](=O)[O-]	n	16.8	n	n	n
O=C(Nc1ccc(S(=O)(=O)C(F)F)cc1)c1ccc2c(=O)n3c(nc2c1)CCC3	n	20	n	n	n
CCc1nonc1NC(=O)c1oc2cc(Br)ccc2c1C	n	16.8	n	n	n
C[C@@H]1CN([C@@H](C)CO)S(=O)(=O)c2ccc(Br)cc2O[C@H]1CN(C)C(=O)CN(C)C	n	n	n	n	x
COc1ccc(-n2c(SCC(=O)NC3CCCCC3)nc3ccsc3c2=O)cc1	n	48.8	n	n	32.7	RORg DNA counter=n
CCOc1ccc(/C(CC)=N/NC(=O)C2(C)CC2(Br)Br)cc1 (stereo not drawn)	n	31	n	n	46	RORg DNA counter=n
COC(=O)[C@@]1(C(C)C)N=C(c2cc(OC)c(OC)c(OC)c2)[C@]2(O1)C(=O)N(Cc1cn(Cc3ccccc3)nn1)c1ccc(F)cc12	x	n	x	x	x
COc1ccc(-c2ccc(-c3nnn(CC(C)=O)n3)cc2)cc1	n	n	n	n	x
C[C@H]1[C@@H](NC(=O)C(c2ccccc2)c2ccccc2)CC[C@@]23CCCN2C(=O)CCC[C@@H]13	x	n	x	x	x
O=C(O)c1ccc(COc2ccccc2/C=C2\NC(=O)N(Cc3ccc(F)cc3)C2=O)cc1	n	n	n	n	x
O=c1oc(C2(O)CCCCC2)cc2ccc(-c3ccc4[nH]ccc4c3)cc12	n	21.8	n	n	n
CC(c1ccc(NC(=O)OC(C)(C)C)cc1)c1cn(C)c2ccccc12 (stereo not drawn)	x	n	x	x	x
Brc1cccc(-c2nc3cccnc3nc2-c2cccc(Br)c2)c1	n	13.8	n	n	n
COC(=O)C1CN(Cc2cn(CCC3OCCO3)nn2)CCS(=O)(=O)N1Cc1ccc(OC)cc1 (stereo not drawn)	x	n	x	x	x
CC(C)[C@H](N)C(=O)N[C@H](C(=O)N1CCC2CCN(S(=O)(=O)c3ccccc3)CC21)C(C)C (stereo partly drawn)	x	n	x	x	x
COc1ccc(-c2nn(C)c(=O)c3ccccc23)cc1NC(=O)COc1ccc(C)cc1	n	34	n	n	n
COc1ccccc1-c1nnc(NC(=O)c2ccc3c(c2)OCO3)s1	n	55	n	n	n
SMILES	HNF4A DNA FP	NR1D1 modulator	aDG glyco act	CSN deneddyl inh	NR1D1 mod conf	others
Cc1ccc(-c2nn(C)c(=O)c3ccccc23)cc1S(=O)(=O)N1CCCC1	n	26.3	n	n	36.0	RORg DNA counter=n
Cc1cc(C)c(NC(=O)COc2ccccc2C(=O)Nc2ccc3c(c2)oc2ccccc23)c(C)c1	n	32	n	n	37	RORg DNA counter=n
COC[C@@H](OC(C)=O)[C@H]1OCc2ccccc2[C@@H]1/C=C/c1ccccc1	x	n	x	x	x
Cc1[nH]nc2nc(SCC(=O)NC3CCCCC3)n(-c3ccc(Br)cc3)c(=N)c12	n	63.9	n	n	64.7	RORg DNA counter=n
CC(C)Cc1ccc(-c2cc3nc(NCCc4ccc(S(N)(=O)=O)cc4)ccn3n2)cc1	n	34.8	n	n	24.4
COC(=O)c1cccc(CC2(C)C(=O)Nc3ccc(OC(F)(F)F)cc32)c1 (stereo not drawn)	n	18	n	n	15
CN(CC(=O)Nc1ccc(F)cc1)C(=O)COC(=O)CNC(=O)c1sc2ccccc2c1Cl	n	22.8	n	n	n
COc1cc(OC)cc(C(=O)OCc2cc3ccccc3[nH]c2=O)c1	n	57	n	n	50	RORg DNA counter=n
CCO[C@@H](Cc1ccc(OCCc2ccc(OS(C)(=O)=O)cc2)cc1)C(=O)O	x	n	x	x	x
O=C(Nc1ccc2oc(-c3ccncc3)nc2c1)c1ccc2c(c1)OCCO2	n	n	n	n	x
O=C(NCCN1CCC(Cc2ccccc2)CC1)C1CCCN(S(=O)(=O)c2ccc(Cl)s2)C1 (stereo not drawn)	x	n	x	x	x
C=CCN1C(=O)c2cccc3c(N4CCCCC4)ccc(c23)C1=O	n	18.6	n	n	24.2
NC1[C@H]2CN(c3nc4c(cc3F)c(=O)c(C(=O)O)cn4-c3ccc(F)cc3F)C[C@@H]12 (stereo partly drawn)	x	n	x	x	x
O=C(CSC1=Nc2ccccc2C2CC=NN12)Nc1ccc(F)c(F)c1F (stereo not drawn)	n	18.4	n	n	n
CN(Cc1ccccc1)C(=O)OCc1cn(Cc2ccccc2)nn1	x	n	x	x	x
COC(=O)c1cnn(-c2nc(-c3ccccc3)cs2)c1N	n	n	n	n	x
COc1ccc(OC)c(NC(=O)c2[nH]c(C)c(C(C)=O)c2C)c1	n	31.5	n	n	22.0
Cc1ccc(-c2nc3c(c(=O)c4ccccc4n3C)c(=O)n2-c2ccccc2)cc1	n	26.0	n	n	19.2
CCCCNC(=O)C[C@H]1C[C@@]2(C(=O)OC)C(=C[C@H](COCc3ccccc3)O[C@@H]2C)N(Cc2ccco2)C1=O	x	n	x	x	x
NC(=O)CC(NC(=O)Cc1cccc2ccccc12)c1ccc(NC2CCCC2)c([N+](=O)[O-])c1 (stereo not drawn)	n	n	n	n	x
O=C1O[C@@H](CO)[C@H](O)[C@@H](O)[C@@H]1O	x	n	x	x	x
N#CC(C#N)=C1C=C2C=C(N3CCCCCC3)CCC2CC1 (stereo not drawn)	n	272.8	n	n	167.3	RORg DNA counter=n
CCOC(=O)c1sc(NC(=S)NC(=O)C2CCCC2)cc1C	n	70	n	n	40	RORg DNA counter=n
O=C([C@@H]1C[C@H]1c1ccccc1)N1CC[C@H]2[C@H](CCCN2Cc2cc(F)cc(F)c2)C1	x	n	x	x	x
O=c1oc2ccccc2c(NC(c2ccccc2)c2ccccc2)c1[N+](=O)[O-]	n	39	n	n	60	RORg DNA counter=n
N=c1n(CC(=O)c2ccc([N+](=O)[O-])cc2)c2ccccc2n1Cc1ccccc1Cl	n	n	n	n	x
COc1cccc(NC(=O)c2cc(-c3cccnc3)nc3c(Cl)cccc23)c1	n	n	n	n	x
COc1ccc(CCn2c(-c3ccc(OC)cc3)nc3c(c(=O)c4ccccc4n3C)c2=O)cc1	n	49.9	n	n	31.4	RORg DNA counter=n
Cn1c2ccccc2c2nnc(NN)nc21	n	n	n	n	x
